Published values gathered from unrelated publications.
Compare with care: the assays were run in different laboratories.
Target: Tyrosine-protein kinase FRK (FRK, Homo sapiens, UniProt P42685)

For `CCCOc1ccc(OC)c(F)c1C(=O)c1ccc(C(=O)N[C@@H]2CNC[C@H]2NC(=O)c2ccc3[nH]ncc3c2)cc1`, the remaining activity was 96% (enzyme activity, inhibitor; 10 µM).
With `CC(=O)N1CCC(c2ccc(C(=O)NC3=NCCN3)cc2C(F)(F)F)CC1` the remaining binding was 97% (cell-free assay, competition with immobilised ligand; 1 µM).
The inhibition of `CN1CC(Oc2cnc(C#N)cc2-c2ccn3nc(NC(=O)C4CC4)cc3c2)C1` is reported as 0% (enzyme activity, inhibitor; 1 µM).
`CCN(CC)c1ccc(C2=NNC(=O)CC2C)cc1[N+](=O)[O-]` (stereo not shown) gave a remaining activity of 83% (enzyme activity, inhibitor; 10 µM).
`CCOCCn1cc(C(=O)Nc2ccc(-n3nc(-c4cccnc4)cc3C(F)(F)F)cn2)ccc1=O` gave a remaining binding of 100% (cell-free assay, competition with immobilised ligand; 1 µM).
With `CNC(=O)c1cc2c(Oc3ccc(NC(=O)C4(C(=O)Nc5ccc(F)cc5)CC4)cc3)ccnc2cc1OC` the inhibition was 99% (enzyme activity, inhibitor, radiometric; 1 µM).
`CC(=O)Nc1c(C(C)=O)c(=O)n(C)c2nc(-c3ccc(Cl)cc3Cl)c(-c3ccc(Cl)cc3)cc12` has a remaining binding of 100% (cell-free assay, competition with immobilised ligand; 1 µM).
`Nc1ncnc2occ(-c3ccc(NC(=O)Nc4cc(C(F)(F)F)ccc4F)cc3)c12` has a remaining signal of 0.15% (cell-free assay, inhibitor; 20 µM).
`O=c1c2ccccc2[nH]c(=S)n1CCN1CCC(=C(c2ccc(F)cc2)c2ccc(F)cc2)CC1` has a remaining activity of 100% (enzyme activity, inhibitor; 0.5 µM).
The remaining binding of `O=C1CCc2cc(Nc3cc(OC4CCOCC4)c([N+](=O)[O-])cc3Cl)ccc2N1` is reported as 73% (cell-free assay, competition with immobilised ligand; 1 µM).
For `COc1cc(Cl)c(C(=O)N[C@@H](CN[C@H]2CC[C@@H](N)CC2)Cc2ccc(C#N)cc2)cc1-c1ccc(CN[C@H](C)c2ccc(C)cc2)o1`, the remaining activity was 99% (enzyme activity, inhibitor; 1 µM).
`Cc1sc(C(=O)NC2COC2)cc1-n1cc(NC(=O)Nc2c(F)cccc2Cl)cn1` has a remaining activity of 87.3% (enzyme activity, inhibitor; 10 µM).
For `O=c1cc(-c2cccc3c2Sc2ccccc2S3)oc(N2CCOCC2)c1`, the remaining activity was 99.5% (enzyme activity, inhibitor; 0.5 µM).
The inhibition of `CCN(CC)CCNC(=O)c1c(C)[nH]c(/C=C2\C(=O)Nc3ccc(F)cc32)c1C` is reported as 47% (enzyme activity, inhibitor; 0.3 µM).
The remaining activity of `CC(C)(C)c1nc2c(s1)c1nc(N)ncc1c1ccc(NS(=O)(=O)c3c(F)cccc3F)c(F)c12` is reported as 103% (enzyme activity, inhibitor, radiometric; 1 µM).
The inhibition of `COc1cc2ncnc(Nc3ccc(Oc4ccccc4)c(C)c3C)c2cc1OC` is reported as 20% (enzyme activity, inhibitor; 1 µM).
With `Cc1c(C(=O)O)cc(-c2ccc(C3CCNCC3)cc2)c2ccc(-c3ccc(C(F)(F)F)cc3)cc12` the remaining binding was 100% (cell-free assay, competition with immobilised ligand; 1 µM).
For `COc1cc2c(Nc3ccc(Br)cc3F)ncnc2cc1OCC1CCN(C)CC1`, the remaining signal was 79.5% (cell-free assay; 0.5 µM).
The remaining activity of `Cc1cnc(NC2CCOCC2)nc1-n1cnc(C(=O)NC(CN)c2cc(F)cc(Cl)c2)c1` (stereo not shown) is reported as 98% (enzyme activity, inhibitor, radiometric; 1 µM).
`O=C1NC(=O)c2cc(Nc3ccc(F)cc3)c(Nc3ccc(F)cc3)cc21` has a remaining signal of 97.2% (cell-free assay; 0.5 µM).
`C[C@@]1(Cc2ccc(C#N)cc2)C(=O)N(c2cc(Cl)cc(Cl)c2)c2ncc(C(=O)NC3(c4nc(C5CCC5)no4)CC3)n21` gave a remaining binding of 81% (cell-free assay, competition with immobilised ligand; 1 µM).
For `COc1cc2nccc(Oc3ccc(NC(=O)c4c5n(n(-c6ccc(F)cc6)c4=O)CCCC5)cc3)c2cc1OC`, the inhibition was 86% (enzyme activity, inhibitor; 0.1 µM).
